Results published in article PMC10868414 (Pharmaceutical Biology, 2024).

Key:
[1] = SDS at 1.0% w/w mixed in diet; ref Elder [1983]; cited from earlier work
[2] = Elimination of andrographolide in urine and feces; format: in vivo, beagle dogs
Procedure, shortened: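 Male beagles (2.0–2.5 y, 10–15 kg; n = 4/group), fasted 10 h with water, caged singly; oral capsules equivalent to 3 mg/kg andrographolide, single dose and daily for 7 days. Urine centrifuged; feces mixed 50:50 w/v with methanol. Samples hydrolysed with β-glucuronidase solution (1,000 U/mL, pH 6.8, 37 °C, 30 min), methanol-precipitated with digoxin internal standard, LC-MS/MS (triple quadrupole); mean ± SD.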

[3] = poor water solubility and high permeability; ref Lee et al. [2019]; cited from earlier work
[4] = Lipinski's Rule of Five criterion; ref Lipinski et al. [2001]; cited from earlier work

Compound | Abnormalities in long-term study [1] | dose excreted ([2]; beagle, dog, urine, po, 3 mg/kg) [%] | Feces excretion of andrographolide ([2]; of the administered dose, after oral administration of A. paniculata formulations) | Biopharmaceutics Classification System (BCS) category [3] | logP value [4]
CCCCCCCCCCCCOS(=O)(=O)[O-].[Na+] [SDS, Sodium dodecyl sulfate] | did not result in any abnormalities |  |  |  | 
C=C1CC[C@@H]2[C@](C)(CO)[C@H](O)CC[C@@]2(C)[C@@H]1C/C=C1/C(=O)OC[C@H]1O [andrographolide, Andrographolide] |  | 0.1 to 1 | less than 0.4% | BCS class II | lower than 5
